Among the data in ChEMBL document CHEMBL1152545, “Fluorinated indazoles as novel selective inhibitors of nitric oxide synthase (NOS): synthesis and biological evaluation” (Bioorg Med Chem, 2009) are IC50, inhibition and Activity values, retold here.

Assay [1] has as its target T1, Nitric oxide synthase 1 (Homo sapiens, UniProt P29475). Kind of assay: Inhibition of recombinant NOS1 assessed as citrulline formation.
In assay [2] the target is Nitric oxide synthase, inducible (Rattus norvegicus) (UniProt Q06518). Briefly: Inhibition of Wistar rat NOS2 assessed as L-[3H]citrulline formation at 1 mM by liquid scintillation counting relative to control in presence of EDTA. The procedure, abridged: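 NOS-II source: lung homogenate (0.1 g/mL, Tris/DTT/protease inhibitors, pH 7.6, 2500g supernatant) from male Wistar rats 6 h after iv LPS 10 mg/kg in saline. 10 µL sample incubated 30 min at 37 °C with 10 µM L-arginine plus 40 nM L-3H-arginine, H4-biopterin, FAD, CaCl2, 10 mM EDTA; NADPH started reaction. Compound 1 mM; three experiments in triplicate; mean ± SEM.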
Nitric oxide synthase, inducible (Rattus norvegicus), sequence (Q06518 whole entry): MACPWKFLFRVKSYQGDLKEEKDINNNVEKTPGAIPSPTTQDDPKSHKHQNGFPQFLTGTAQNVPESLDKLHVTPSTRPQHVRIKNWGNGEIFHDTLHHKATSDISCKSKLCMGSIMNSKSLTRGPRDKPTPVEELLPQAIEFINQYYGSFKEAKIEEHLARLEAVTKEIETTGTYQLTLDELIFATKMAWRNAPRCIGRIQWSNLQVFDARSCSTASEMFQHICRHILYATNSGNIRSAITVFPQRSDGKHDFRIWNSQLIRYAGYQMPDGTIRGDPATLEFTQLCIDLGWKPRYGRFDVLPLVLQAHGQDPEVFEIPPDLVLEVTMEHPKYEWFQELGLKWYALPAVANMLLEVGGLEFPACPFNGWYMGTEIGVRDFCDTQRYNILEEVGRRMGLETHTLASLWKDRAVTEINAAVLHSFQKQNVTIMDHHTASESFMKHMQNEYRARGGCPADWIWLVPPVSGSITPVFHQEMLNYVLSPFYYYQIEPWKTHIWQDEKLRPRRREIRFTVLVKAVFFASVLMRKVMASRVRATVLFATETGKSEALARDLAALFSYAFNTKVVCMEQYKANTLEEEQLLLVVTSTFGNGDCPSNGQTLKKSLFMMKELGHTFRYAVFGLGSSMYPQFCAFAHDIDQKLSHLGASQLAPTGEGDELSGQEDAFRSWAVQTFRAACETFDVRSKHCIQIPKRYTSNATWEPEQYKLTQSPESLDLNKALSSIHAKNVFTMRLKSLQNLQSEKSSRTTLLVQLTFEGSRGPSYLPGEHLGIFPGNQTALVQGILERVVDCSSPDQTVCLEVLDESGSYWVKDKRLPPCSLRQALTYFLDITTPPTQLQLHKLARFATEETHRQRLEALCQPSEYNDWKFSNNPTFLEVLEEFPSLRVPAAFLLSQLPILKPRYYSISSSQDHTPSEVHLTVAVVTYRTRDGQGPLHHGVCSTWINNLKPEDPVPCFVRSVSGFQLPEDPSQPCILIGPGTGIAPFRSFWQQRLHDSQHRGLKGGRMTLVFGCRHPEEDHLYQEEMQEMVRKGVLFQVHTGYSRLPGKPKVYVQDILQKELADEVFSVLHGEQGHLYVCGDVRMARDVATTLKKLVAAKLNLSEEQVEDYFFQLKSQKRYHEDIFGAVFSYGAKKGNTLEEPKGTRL

Assay [3] has as its target T1, Nitric oxide synthase 1. Kind of assay: Inhibition of NOS1.
Assay [4] concerns the target Nitric oxide synthase, inducible (Homo sapiens, UniProt P35228). Briefly: Inhibition of NOS2. The procedure, abridged:
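NOS-II source was lung homogenate (2500g supernatant) from male Wistar rats killed 6 h after iv LPS 10 mg/kg. Incubation ran 30 min at 37 °C, pH 7.6, with 10 µM L-arginine, 40 nM L-3H-arginine, cofactors and 0.75 mM NADPH, plus 10 mM EDTA to exclude NOS-I. Read-out was 3H-citrulline formed. Compounds were tested at 1 mM, or 0.1–1 mM for dose-response, in three experiments run in triplicate.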

Assay [5] has as its target Nitric oxide synthase, inducible (Rattus norvegicus) (UniProt Q06518). Kind of assay: Inhibition of Wistar rat NOS2 assessed as enzyme activity at 1 mM by liquid scintillation counting relative to control in presence of EDTA. More on the design: scale not given: the % may be the effect or the level left. An outline of the steps:
(§1)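 Lung homogenate (0.1 g/mL, pH 7.6 Tris with protease inhibitors, 2500g supernatant) from male Wistar rats given 10 mg/kg LPS iv in saline 6 h before. L-3H-arginine (40 nM, plus 10 µM L-arginine) to L-3H-citrulline conversion, 0.75 mM NADPH, 30 min at 37 °C, 10 mM EDTA. Compound at 0.1, 0.5 or 1 mM. Three experiments in triplicate.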

Assay [6] shares this target. Kind of assay: Inhibition of Wistar rat NOS2 assessed as L-[3H]citrulline formation by liquid scintillation counting relative to control in presence of EDTA. An outline of the steps: as §1
Assay [7] shares this target. Kind of assay: Inhibition of Wistar rat NOS2 assessed as enzyme activity at 0.5 mM by liquid scintillation counting relative to control in presence of EDTA. More on the design: scale not given: the % may be the effect or the level left. The procedure, abridged:
as §1

For assay [8] the target is unchanged. Briefly: Inhibition of Wistar rat NOS2 assessed as enzyme activity at 0.1 mM by liquid scintillation counting relative to control in presence of EDTA. More on the design: scale not given: the % may be the effect or the level left. An outline of the steps: as §1

One may read the IC50 as the midpoint of a concentration-inhibition curve. The term inhibition denotes the percentage by which the read-out fell short of the control.

T1 sequence (P29475 whole entry): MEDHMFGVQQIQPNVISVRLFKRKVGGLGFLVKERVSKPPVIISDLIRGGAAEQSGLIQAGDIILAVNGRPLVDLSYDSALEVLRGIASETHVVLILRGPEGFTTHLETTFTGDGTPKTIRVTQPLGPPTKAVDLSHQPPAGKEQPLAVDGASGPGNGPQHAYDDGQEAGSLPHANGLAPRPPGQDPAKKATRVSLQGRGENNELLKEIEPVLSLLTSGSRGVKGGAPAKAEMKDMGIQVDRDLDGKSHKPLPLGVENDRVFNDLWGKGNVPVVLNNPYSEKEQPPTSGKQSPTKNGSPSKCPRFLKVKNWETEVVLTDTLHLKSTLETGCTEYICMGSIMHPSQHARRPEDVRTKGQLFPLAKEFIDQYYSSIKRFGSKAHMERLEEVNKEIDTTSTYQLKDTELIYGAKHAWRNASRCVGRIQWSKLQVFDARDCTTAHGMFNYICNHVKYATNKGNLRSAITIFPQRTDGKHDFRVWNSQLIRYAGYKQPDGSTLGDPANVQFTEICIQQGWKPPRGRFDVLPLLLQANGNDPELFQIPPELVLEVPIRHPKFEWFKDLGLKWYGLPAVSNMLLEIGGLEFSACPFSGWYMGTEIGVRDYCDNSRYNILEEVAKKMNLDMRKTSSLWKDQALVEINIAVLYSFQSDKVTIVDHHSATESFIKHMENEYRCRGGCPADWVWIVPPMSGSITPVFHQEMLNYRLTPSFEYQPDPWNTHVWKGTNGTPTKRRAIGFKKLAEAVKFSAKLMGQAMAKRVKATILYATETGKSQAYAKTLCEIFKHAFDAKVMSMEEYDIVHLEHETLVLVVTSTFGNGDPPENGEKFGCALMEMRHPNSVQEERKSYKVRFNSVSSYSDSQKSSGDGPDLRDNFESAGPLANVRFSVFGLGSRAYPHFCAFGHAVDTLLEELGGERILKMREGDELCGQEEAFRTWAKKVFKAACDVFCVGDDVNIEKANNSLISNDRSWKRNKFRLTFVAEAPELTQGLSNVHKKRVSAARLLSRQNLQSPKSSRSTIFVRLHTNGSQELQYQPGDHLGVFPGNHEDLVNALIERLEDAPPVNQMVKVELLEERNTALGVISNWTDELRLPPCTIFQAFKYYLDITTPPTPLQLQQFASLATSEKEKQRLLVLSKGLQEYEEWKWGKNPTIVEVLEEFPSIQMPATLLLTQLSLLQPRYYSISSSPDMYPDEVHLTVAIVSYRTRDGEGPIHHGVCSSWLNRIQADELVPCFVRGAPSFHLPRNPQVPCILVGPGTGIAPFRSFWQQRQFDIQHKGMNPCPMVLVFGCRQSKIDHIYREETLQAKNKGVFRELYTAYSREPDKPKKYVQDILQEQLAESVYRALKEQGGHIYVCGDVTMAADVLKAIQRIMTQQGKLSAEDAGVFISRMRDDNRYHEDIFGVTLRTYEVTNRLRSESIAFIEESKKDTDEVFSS
Nitric oxide synthase, inducible, sequence (P35228 whole entry): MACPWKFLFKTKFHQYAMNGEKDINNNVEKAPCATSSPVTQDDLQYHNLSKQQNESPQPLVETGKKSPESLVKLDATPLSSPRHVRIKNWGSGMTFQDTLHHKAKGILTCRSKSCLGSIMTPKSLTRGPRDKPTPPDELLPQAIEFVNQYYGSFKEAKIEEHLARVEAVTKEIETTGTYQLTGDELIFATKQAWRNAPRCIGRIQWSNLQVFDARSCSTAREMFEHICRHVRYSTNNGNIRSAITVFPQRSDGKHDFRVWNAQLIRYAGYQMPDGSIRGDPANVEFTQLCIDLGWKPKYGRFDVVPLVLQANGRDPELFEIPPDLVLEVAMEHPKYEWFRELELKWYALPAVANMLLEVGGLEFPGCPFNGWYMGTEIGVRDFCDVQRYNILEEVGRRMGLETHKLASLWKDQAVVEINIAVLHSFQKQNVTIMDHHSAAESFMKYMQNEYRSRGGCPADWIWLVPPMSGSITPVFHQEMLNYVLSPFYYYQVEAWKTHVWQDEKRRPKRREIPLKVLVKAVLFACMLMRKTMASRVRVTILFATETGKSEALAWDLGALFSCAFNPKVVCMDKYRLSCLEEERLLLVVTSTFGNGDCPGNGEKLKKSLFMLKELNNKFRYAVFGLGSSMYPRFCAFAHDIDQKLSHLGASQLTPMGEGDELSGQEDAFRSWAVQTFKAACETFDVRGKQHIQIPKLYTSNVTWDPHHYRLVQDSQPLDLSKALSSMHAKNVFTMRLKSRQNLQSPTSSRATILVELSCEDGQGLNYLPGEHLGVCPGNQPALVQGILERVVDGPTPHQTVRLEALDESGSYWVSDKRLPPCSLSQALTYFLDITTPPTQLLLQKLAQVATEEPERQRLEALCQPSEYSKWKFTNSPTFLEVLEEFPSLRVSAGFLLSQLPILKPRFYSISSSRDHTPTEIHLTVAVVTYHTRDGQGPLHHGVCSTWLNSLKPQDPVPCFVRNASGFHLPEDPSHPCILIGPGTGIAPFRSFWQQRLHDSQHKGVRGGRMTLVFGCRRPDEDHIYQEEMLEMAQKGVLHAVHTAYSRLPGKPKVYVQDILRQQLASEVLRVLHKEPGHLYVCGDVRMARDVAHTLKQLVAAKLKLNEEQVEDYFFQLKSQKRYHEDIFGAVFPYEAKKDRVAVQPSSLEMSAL

With `Clc1n[nH]c2ccccc12`, the IC50 in assay [1] was 100 µM.

With `Cn1nc2c([N+](=O)[O-])cccc2c1Br`, the inhibition in assay [2] came to 7%.

As for `Brc1cccc2cn[nH]c12`, the IC50 in assay [3] was found to be 14 µM.

As to `Clc1ccc2[nH]ncc2c1`, in assay [3], the IC50 was 59 µM.

Regarding `Cn1cc2cccc([N+](=O)[O-])c2n1`, the inhibition in assay [2] was 36%.

In the case of `Oc1n[nH]c2c(F)c(F)c(F)c(F)c12`, the inhibition in assay [2] was 6%.

With `O=[N+]([O-])c1cccc2cn[nH]c12` [7-NITROINDAZOLE], the inhibition in assay [2] is 84%. Moreover, the 50% inhibitory concentration (IC50) in assay [4] was found to be 5.8 µM.

Regarding `Nc1ccc2cn[nH]c2c1`, the 50% inhibitory concentration (IC50) in assay [1] is greater than 1000 µM.

Consider `Cn1nc(Br)c2cccc([N+](=O)[O-])c21`, for which, in assay [2], the inhibition worked out at 10%.

For the compound `Clc1ccc2cn[nH]c2c1`, the IC50 in assay [3] stood at 22 µM.

Regarding `Fc1c(F)c(F)c2c(-c3ccccc3)n[nH]c2c1F`, the inhibition in assay [2] stood at 37%.

For the compound `Cn1ncc2cccc([N+](=O)[O-])c21`, the inhibition in assay [2] turned out to be 25%.

With `Clc1cccc2[nH]ncc12`, half-maximal inhibition in assay [3] (IC50) was put at 44 µM.

As for `O=[N+]([O-])c1cccc2c(Br)n[nH]c12`, the inhibition in assay [2] came to 97%. The IC50 in assay [3] turned out to be 0.17 µM; in assay [4], 0.29 µM.

As to `Nc1ccc2[nH]ncc2c1`, the concentration for half-maximal inhibition (IC50) in assay [1] is greater than 1000 µM.

In assay [3], `Brc1ccc2cn[nH]c2c1` gave a 50% inhibitory concentration (IC50) of 4.3 µM.

For the compound `Clc1cccc2cn[nH]c12`, the IC50 in assay [3] is 4.2 µM.

In the case of `Fc1c(F)c(F)c(-c2n[nH]c3c(F)c(F)c(F)c(F)c23)c(F)c1F`, the inhibition is 80% in assay [2] and “Dose-dependent effect” in assay [6]. The Activity in assay [5] is 20%; in assay [7], 58%; in assay [8], 90%. It took 400 µM to reach half-maximal inhibition in assay [4] (IC50).

Turning to `O=c1[nH][nH]c2ccccc12`, the IC50 in assay [1] was greater than 1000 µM.

In assay [3], `Brc1ccc2[nH]ncc2c1` came in with an IC50 of 72 µM.

With `Nc1cccc2cn[nH]c12`, the half-inhibitory concentration (IC50) in assay [1] was determined as 115 µM.

For the compound `O=[N+]([O-])c1ccc2[nH]ncc2c1`, in assay [3], half-maximal inhibition (IC50) was put at 47 µM.

As to `Cc1n[nH]c2c(F)c(F)c(F)c(F)c12`, the inhibition in assay [2] came out at 83%.

For the compound `CC12CCC(C3C=NN=C31)C2(C)C` (racemic), the inhibition in assay [2] is 20%.

Consider `CCc1n[nH]c2ccccc12`, for which the IC50 in assay [1] is 310 µM.

For the compound `c1ccc2[nH]ncc2c1` [INDAZOLE], in assay [1], the concentration for half-maximal inhibition (IC50) stood at 178 µM.

As to `O=C1CCCc2[nH]ncc21`, the inhibition in assay [2] is 23%.

The compound `O=[N+]([O-])c1cccc2[nH]ncc12` showed a half-inhibitory concentration (IC50) in assay [3] of 3.1 µM.

With `Cc1n[nH]c2c1C(=O)CC(C)(C)C2`, in assay [2], the inhibition is 22%.

`Fc1c(F)c(F)c2c(C(F)(F)F)n[nH]c2c1F`: in assay [2], the inhibition amounted to 21%.

In assay [3], `Brc1cccc2[nH]ncc12` displayed a half-maximal inhibitory concentration (IC50) of 2.4 µM.

`O=[N+]([O-])c1ccc2cn[nH]c2c1`: the half-maximal inhibitory concentration (IC50) in assay [3] was determined as 32 µM.

`Ic1cccc2[nH]ncc12` returned an IC50 in assay [3] of 17 µM.

Turning to `CC1(C)CC(=O)c2cn[nH]c2C1`, the inhibition in assay [2] was 2%.

`Ic1ccc2[nH]ncc2c1` gave an IC50 in assay [3] of 37 µM.

In the case of `Cc1n[nH]c2c1C(=O)CCC2`, in assay [2], the inhibition is 4%.

As for `O=[N+]([O-])c1ccc2c(Cl)n[nH]c2c1`, in assay [3], it took 158 µM to reach half-maximal inhibition (IC50).
